Reference: PubChem BioAssay
Calls of active or inactive are those of the source.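 The calls were made as follows, unless noted: active = GFP response above 150% of the DMSO level; inconclusive = fewer than 70 events counted for a yeast strain; inactive = the rest.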

Assays:
[1] = hit retest on RPL19A-GFP reporter strain – cell-based, S. cerevisiae, flow cytometry, cherry picks, mother/daughter gates, confirmation (AID 2270;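 active = GFP response below 50% of the DMSO control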); conditions: 3 h, at 10 µM, stronger effect = lower value, 100 = same GFP as DMSO wells
[2] = yeast TOR pathway reporter LAP4-GFP change – cell-based, cherry picks, flow cytometry, mother/daughter gates, confirmation (AID 2271;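 active = GFP response above 150% of the DMSO control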;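 also: ratio of sample to DMSO plate mean so 100% equals DMSO level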); conditions: S. cerevisiae LAP4-GFP strain, 3 h, at 10 µM, stronger effect = higher value, 100 means same as DMSO control
Outline: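 System: GFP-fusion yeast strain; Incubation: compound exposure 3 h at 30 °C, end-over-end rotation; Measured by: GFP by flow cytometry; Read-out: median GFP fluorescence as percent of plate-mean DMSO wells; Medium: synthetic complete (SC) yeast growth medium; Compound: single test-compound dose, 10 µM final; Benchmarks: DMSO-only negative wells, rapamycin 400 ng/mL positive wells.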

[3] = TOR pathway reporter MEP2-GFP, retest of hits – S. cerevisiae, flow cytometry GFP, cherry picks, confirmation (AID 2272;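 active = GFP response above 150% of the DMSO control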;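 also: ratio of well signal to plate DMSO mean so 100% equals DMSO level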); conditions: S. cerevisiae MEP2-GFP strain, 3 h, at 10 µM, stronger effect = higher value
[4] = yeast AGP1-GFP fluorescence change, single-dose – cell-based, flow cytometry, S. cerevisiae, cherry picks, confirmation (AID 2273);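 also: median GFP channel fluorescence over the whole cell population gate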; conditions: S. cerevisiae AGP1-GFP strain, 3 h, at 10 µM
[5] = TOR pathway CIT2 reporter hit retest – S. cerevisiae, GFP fusion, cherry picks, mother/daughter gates, confirmation (AID 2274); conditions: S. cerevisiae CIT2-GFP strain, flow cytometry, 3 h, at 10 µM, stronger effect = higher value
[6] = measured here: daughter cell gate
[7] = measured here: mother cell gate
[8] = measured here: daughter cell gate response
[9] = measured here: mother cell gate response

SMILES	GFP response vs DMSO [1]	GFP response vs DMSO [1, 6]	GFP response vs DMSO [1, 7]	GFP response relative to DMSO [2]	GFP response relative to DMSO [2, 8]	GFP response relative to DMSO [2, 9]	GFP response vs DMSO [3]	GFP response, % of DMSO [4]	GFP response, % of DMSO [5]	GFP response, % of DMSO [5, 6]	GFP response, % of DMSO [5, 7]
O=C(Nc1ccc(NC(=O)c2cc3ccccc3o2)cc1)c1ccc2c(c1)OCCO2	103% (inactive)	101%	102%	97% (inactive)	95.9%	97.3%	103% (inactive)	98.6% (inactive)	105% (inactive)	99.2%	107%
CC(=O)Oc1oc(-c2ccccc2)nc1C=Nc1ccc(N(C)C)cc1	100% (inactive)	100%	99.2%	95% (inactive)	91%	98.3%	95.7% (inactive)	97% (inactive)	92.6% (inactive)	91.5%	92.3%
O=C1c2ccsc2SCCN1Cc1c(Cl)cccc1Cl	102% (inactive)	99.2%	102%	98.7% (inactive)	97.2%	102%	93.5% (inactive)	93.9% (inactive)	103% (inactive)	101%	104%
CCOc1ccc(-c2nc(-c3ccc(OC)cc3)no2)cc1OCC	101% (inactive)	101%	101%	94.2% (inactive)	92.2%	93.6%	102% (inactive)	96% (inactive)	99.3% (inactive)	100%	99.1%
O=C1c2cccc3cccc(c23)C(=O)N1c1cccnc1	100% (inactive)	102%	101%	85% (inactive)	86.4%	85.5%	98.3% (inactive)	98.7% (inactive)	99.7% (inactive)	105%	98.5%
Brc1ccc2c(c1)OCCOCCOc1cc(Br)ccc1OCCOCCOCCO2	99% (inactive)	98.4%	96.9%	126% (inactive)	123%	126%	111% (inactive)	92.7% (inactive)	96.9% (inactive)	97.2%	93.8%
Cc1cc2ccccn2c1C(=O)c1ccc([N+](=O)[O-])o1	102% (inactive)	106%	94.6%	195% (active)	182%	196%	132% (inactive)	109% (inactive)	98.4% (inactive)	106%	87.8%
CCCCN(CC)S(=O)(=O)c1ccc(C(=O)Nc2nnc(-c3ccccc3Cl)o2)cc1	98.8% (inactive)	99.1%	98.5%	97.9% (inactive)	99.2%	98.3%	109% (inactive)	92.7% (inactive)	98.3% (inactive)	99.1%	98.5%
Cc1ccc(S(=O)(=O)N2CCCC2C(=O)OCc2ccco2)cc1 (stereo not drawn)	103% (inactive)	103%	103%	89% (inactive)	92.5%	92.1%	107% (inactive)	97.6% (inactive)	112% (inactive)	111%	112%
CN1Cc2sc(NC(=S)NC(=O)c3ccccc3)c(C#N)c2CC1(C)C	99.5% (inactive)	99.8%	100%	109% (inactive)	104%	111%	133% (inactive)	106% (inactive)	109% (inactive)	109%	110%
COc1ccc(NC(=O)COC(=O)c2ccco2)c([N+](=O)[O-])c1	99.5% (inactive)	98.5%	96.7%	103% (inactive)	99.3%	102%	108% (inactive)	98.9% (inactive)	99.3% (inactive)	92.7%	98%
O=[N+]([O-])c1cc(CN2CCN(c3ccccc3)CC2)c(O)c2ncccc12	76.4% (inactive)	108%	59.5%	161% (active)	138%	165%	114% (inactive)	78.8% (inactive)	97.3% (inactive)	106%	88.2%
O=C1C2C3C=CC(CNS(=O)(=O)c4ccccc4[N+](=O)[O-])(O3)C2C(=O)N1c1ccccc1 (stereo not drawn)	97.6% (inactive)	97.3%	97.3%	98.6% (inactive)	99.7%	98.2%	101% (inactive)	101% (inactive)	107% (inactive)	106%	107%
O=C(N/N=C/c1ccc(OCCCF)cc1)c1cc(OCC(F)(F)F)ccc1OCC(F)(F)F	98% (inactive)	100%	98.2%	97.4% (inactive)	98.7%	101%	102% (inactive)	97.2% (inactive)	95.2% (inactive)	94.8%	97.7%
CC(C)c1nnc(-c2ccc(Cl)cc2)c(N(C)C)n1	98.9% (inactive)	99.3%	97.8%	98.9% (inactive)	96%	99.5%	103% (inactive)	106% (inactive)	100% (inactive)	101%	100%
CCOC(=O)CSC1=NC(=O)/C(=C\c2ccc(Cl)cc2)S1	96.5% (inactive)	87.9%	94.6%	197% (active)	150%	186%	103% (inactive)	116% (inactive)	88.9% (inactive)	81.6%	88.2%
Cc1cc(C)c2c(c1)/C(=C/C(=O)c1ccc(Br)s1)C(=O)N2	104% (inactive)	102%	103%	99.5% (inactive)	101%	102%	105% (inactive)	97.8% (inactive)	94.4% (inactive)	93.8%	94.4%
CC1(C)CC(=O)C(C(C2=C(O)CC(C)(C)CC2=O)c2cccs2)C(=O)C1 (stereo not drawn)	100% (inactive)	103%	101%	100% (inactive)	102%	100%	97.5% (inactive)	94.3% (inactive)	101% (inactive)	102%	99.1%
CCN(c1ccccc1)S(=O)(=O)c1ccc(C(=O)Nc2nnc(COC)o2)cc1	101% (inactive)	99.5%	102%	96.2% (inactive)	97.2%	98.3%	100% (inactive)	99.2% (inactive)	96.5% (inactive)	94.8%	98.7%
CCCN(c1ccccc1F)S(=O)(=O)c1cc(-c2cc(C)no2)ccc1OC	95.6% (inactive)	95.6%	96.1%	97.9% (inactive)	96%	98.3%	102% (inactive)	95.6% (inactive)	95.5% (inactive)	95.4%	95%
O=C(N/N=C/c1ccc(-c2ccc(Br)cc2)o1)c1ccc2c(c1)OCO2	102% (inactive)	98.6%	101%	99.5% (inactive)	95.9%	98.4%	103% (inactive)	98.8% (inactive)	102% (inactive)	99.2%	98.1%
Cc1cc(O)c(C(=O)/C=C/c2ccccc2Br)c(=O)o1	90.3% (inactive)	95.9%	87.7%	140% (inactive)	137%	144%	97.8% (inactive)	102% (inactive)	95.2% (inactive)	98.1%	93.4%
Cn1cc(/C=C/c2cc[n+](C)cc2)c2cc(F)ccc21	102% (inactive)	102%	102%	115% (inactive)	117%	116%	134% (inactive)	103% (inactive)	115% (inactive)	116%	114%
